The source of these data is PMC5850608 (Molecular Biology and Evolution, 2017).

One experiment addresses T1, EsemOR3 (Eriocrania semipurpurella, UniProt A0A2H4NT95).
T1 sequence (A0A2H4NT95 1-441): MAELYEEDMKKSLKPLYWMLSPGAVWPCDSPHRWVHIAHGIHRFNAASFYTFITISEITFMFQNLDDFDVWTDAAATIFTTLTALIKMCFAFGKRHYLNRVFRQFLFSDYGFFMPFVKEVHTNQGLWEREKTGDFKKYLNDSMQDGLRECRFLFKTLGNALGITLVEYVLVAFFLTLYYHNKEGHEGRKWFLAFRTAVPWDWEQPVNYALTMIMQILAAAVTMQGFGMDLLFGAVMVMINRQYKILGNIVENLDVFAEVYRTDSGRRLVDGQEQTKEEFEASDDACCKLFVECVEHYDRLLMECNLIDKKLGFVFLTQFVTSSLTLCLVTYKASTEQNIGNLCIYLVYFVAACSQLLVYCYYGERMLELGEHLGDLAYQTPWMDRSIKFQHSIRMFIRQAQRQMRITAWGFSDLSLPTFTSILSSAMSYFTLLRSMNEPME
T1 sequence (A0A2H4NT96 1-482 partner): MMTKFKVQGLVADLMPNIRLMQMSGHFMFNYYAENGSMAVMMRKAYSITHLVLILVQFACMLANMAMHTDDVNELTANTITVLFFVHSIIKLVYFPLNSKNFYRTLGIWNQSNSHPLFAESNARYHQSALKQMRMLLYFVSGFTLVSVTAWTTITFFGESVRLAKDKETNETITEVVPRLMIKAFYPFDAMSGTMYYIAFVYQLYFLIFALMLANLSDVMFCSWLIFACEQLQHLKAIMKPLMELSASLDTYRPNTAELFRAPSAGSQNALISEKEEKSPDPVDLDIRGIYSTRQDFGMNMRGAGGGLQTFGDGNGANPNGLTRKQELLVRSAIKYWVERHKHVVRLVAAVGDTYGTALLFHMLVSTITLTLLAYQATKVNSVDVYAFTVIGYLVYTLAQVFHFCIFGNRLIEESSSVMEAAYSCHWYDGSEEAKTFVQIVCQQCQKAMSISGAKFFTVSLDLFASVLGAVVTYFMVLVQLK
As to the kind of experiment: Fluorescent calcium assay, HEK293 cells expressing EsemOrco and EsemOR3. The experiment is classed as cell-based. To be noted: for Response of EsemOR3-expressing cells in screening: compounds screened at 30 µM. In a few lines: (§1)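 Inducible TREx HEK293 cells stably carry Myc-tagged Orco plus V5-tagged receptor; non-induced wells serve as control. Cells loaded 30 min RT with 1 µM Fluo4-AM, 0.2% pluronic, in DPBS (Ca2+, Mg2+, 1 mM probenecid, pH 7.1); fluorescence read 1 min after ligand. Screen at 30 µM; dose–response from 150 µM, 1/2 dilutions; Orco agonist 50 µM; 0.5% DMSO vehicle. Triplicate wells, three experiments; EC50 (95% CI) by nonlinear fit.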

In another experiment the target is T2, EsemOR5 (Eriocrania semipurpurella, UniProt A0A2H4NTA6).
T2 sequence (A0A2H4NTA6 1-419): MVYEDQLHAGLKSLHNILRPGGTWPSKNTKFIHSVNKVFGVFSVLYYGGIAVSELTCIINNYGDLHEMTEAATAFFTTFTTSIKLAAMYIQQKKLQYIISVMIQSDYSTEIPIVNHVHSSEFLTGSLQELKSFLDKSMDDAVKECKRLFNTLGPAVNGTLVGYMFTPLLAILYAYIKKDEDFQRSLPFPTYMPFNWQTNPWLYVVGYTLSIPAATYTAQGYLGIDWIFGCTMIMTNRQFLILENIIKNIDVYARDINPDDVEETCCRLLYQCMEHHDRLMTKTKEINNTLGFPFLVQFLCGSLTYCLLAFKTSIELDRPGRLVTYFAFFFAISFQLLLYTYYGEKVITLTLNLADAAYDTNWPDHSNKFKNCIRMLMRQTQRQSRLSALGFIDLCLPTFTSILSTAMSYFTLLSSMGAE
T2 sequence (A0A2H4NT96 1-482 partner): T1 sequence (A0A2H4NT96 1-482 partner)
As to the kind of experiment: Fluorescent calcium assay, HEK293 cells expressing EsemOrco and EsemOR5. The experiment is classed as cell-based. To be noted: for Response of EsemOR5-expressing cells in screening: compounds screened at 30 µM. The method, boiled down:
as §1

Another experiment concerns E. semipurpurella males. The settings on record: cited from earlier work; for Attraction of E. semipurpurella: sex pheromone components, males but not females, ref Larsson etal. 2002; for Effect on male sex pheromone attraction: ref Kozlov etal. 1996.
A further experiment has as its target T3, EsemOR1 (Eriocrania semipurpurella, UniProt A0A2H4NTA3).
T3 sequence (A0A2H4NTA3 1-412): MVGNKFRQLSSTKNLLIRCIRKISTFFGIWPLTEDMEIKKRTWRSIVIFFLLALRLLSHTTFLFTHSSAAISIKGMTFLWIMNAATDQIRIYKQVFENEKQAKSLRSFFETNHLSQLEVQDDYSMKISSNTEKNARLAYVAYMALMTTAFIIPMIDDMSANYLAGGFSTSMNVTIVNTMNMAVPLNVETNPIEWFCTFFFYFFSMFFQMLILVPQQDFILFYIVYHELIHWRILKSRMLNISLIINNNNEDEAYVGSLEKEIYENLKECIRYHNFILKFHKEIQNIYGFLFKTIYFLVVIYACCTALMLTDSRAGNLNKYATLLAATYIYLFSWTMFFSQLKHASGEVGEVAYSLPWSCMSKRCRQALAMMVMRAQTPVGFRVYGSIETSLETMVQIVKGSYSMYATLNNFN
T3 sequence (A0A2H4NT96 1-482 partner): T1 sequence (A0A2H4NT96 1-482 partner)
As to the kind of experiment: Fluorescent calcium assay, HEK293 cells expressing EsemOrco and EsemOR1. The experiment is classed as cell-based. In a few lines: as §1

A further experiment deals with E. sangii. To be noted: ref Kozlov etal. 1996; cited from earlier work.
The next experiment has as its system EsemOR6. The experiment can be described thus: Fluorescent calcium assay, HEK293 cells expressing EsemOrco and EsemOR6. It is filed as cell-based, Eriocrania semipurpurella. To be noted: EsemOrco + EsemOR6 cell line, 50 μM, induced cells. The method, boiled down: as §1
Another experiment relates to EsemOR4. As to the kind of experiment: Fluorescent calcium assay, HEK293 cells expressing EsemOrco and EsemOR4. The experiment is classed as cell-based, Eriocrania semipurpurella. The settings on record: EsemOrco + EsemOR4 cell line, 50 μM, induced cells. The method, boiled down:
as §1

Entries after “also recorded” stand apart in the source; their conditions may differ.

On to `CCCCCC(O)CC` (stereo not shown) [3-Octanol], for which the “Response of EsemOR3-expressing cells in screening” value at EsemOR3 (induced cells) was “responded to a lesser extent”.

With `CC/C=C\CCC[C@@H](C)O` [(2R, 6Z)-6-nonen-2-ol, (2R,6Z)-6-Nonen-2-ol], on EsemOR3 (induced cells), the “Response of EsemOR3-expressing cells in screening” value was “less so”. In addition, the “Response of EsemOR5-expressing cells in screening” value on EsemOR5 (induced cells) is “Weaker responses”. Also, the “Attraction of E. semipurpurella” value with E. semipurpurella males was “attractive to males”.

As for `CC(C)=CCC[C@@H](C)O` [(R)-6-methyl-5-hepten-2-ol, (R)-6-Methyl-5-hepten-2-ol], on EsemOR3 (induced cells), the “Response of EsemOR3-expressing cells in screening” value is listed as “responded to a lesser extent”.

As to `CCCCCCC[C@H](C)O` [(S)-Nonan-2-ol], the “Response of EsemOR3-expressing cells in screening” value on EsemOR3 (induced cells) was “less so”. Moreover, the “Response of EsemOR5-expressing cells in screening” value on EsemOR5 (induced cells) was “Weaker responses”.

For the compound `CCCCCCCC(C)=O` [Nonan-2-one], the “Response of EsemOR3-expressing cells in screening” value on EsemOR3 (induced cells) is recorded as “less so; also recorded: more weakly”. Moreover, at EsemOR5 (induced cells), the “Response of EsemOR5-expressing cells in screening” value is given as “Weaker responses”. In the experiment with E. semipurpurella males (E. semipurpurella, low concentration, ref Larsson etal. (2002)), the “Effect on pheromone attraction” value is “increases pheromone attraction”. For the same compound, the “Effect on male sex pheromone attraction” value with E. semipurpurella males (E. semipurpurella) is on record as “antagonize male sex pheromone attraction”.

Take `CCCCC[C@H](C)O` [(S)-Heptan-2-ol]: the “Response of EsemOR3-expressing cells in screening” value on EsemOR3 (induced cells) is “less so; also recorded: responded to some extent”.

Take `CCCCCCOC(C)=O` [Hexyl acetate]: the “Response of EsemOR5-expressing cells in screening” value at EsemOR5 (induced cells) is on record as “responded”.

For the compound `CC/C=C\CCOC(C)=O` [(Z)-3-Hexenyl acetate], the “Response of EsemOR3-expressing cells in screening” value at EsemOR3 (induced cells) is recorded as “responded to a lesser extent”. Besides, the “Response of EsemOR5-expressing cells in screening” value at EsemOR5 (induced cells) is “responded”.

As a reminder, the EC50 is the concentration giving half of the maximal effect. Turning to `CC/C=C\CCC[C@H](C)O` [(2S,6Z)-6-Nonen-2-ol], the EC50 on EsemOR3 was 560 nM. On EsemOR3 (induced cells), the “Response of EsemOR3-expressing cells in screening” value is on record as “responded most strongly”. Moreover, on EsemOR5 (induced cells, listed as (2 S, 6Z)-6-nonen-2-ol), the “Response of EsemOR5-expressing cells in screening” value is “activated the OR”. For the same compound, the “Attraction of E. semipurpurella” value in the experiment with E. semipurpurella males is reported as “attractive to males”.

On to `CCC/C=C/COC(C)=O` [(E)-2-Hexenyl acetate], for which the “Response of EsemOR5-expressing cells in screening” value on EsemOR5 (induced cells) was “responded”.

For `C=C1CC/C=C(\C)CC[C@@H]2[C@@H]1CC2(C)C` [β-caryophyllene, β-Caryophyllene], the EC50 on EsemOR1 stood at 2430 nM. For the same compound, the “Response of EsemOR1-expressing cells in screening” value at EsemOR1 (induced cells, compounds screened at 30 µM) is listed as “responded”.

On to `CCCCCCCCC(C)O` (stereo not shown) [2-Decanol], for which, at EsemOR3 (induced cells), the “Response of EsemOR3-expressing cells in screening” value is “responded to a lesser extent”.

Regarding `CCCCCCC(C)=O` [2-Octanone], at EsemOR3 (induced cells), the “Response of EsemOR3-expressing cells in screening” value is “responded to a lesser extent”. Besides, at EsemOR5 (induced cells), the “Response of EsemOR5-expressing cells in screening” value was “responded”.

As to `CC/C=C\CCCC(C)=O` [(Z)-6-Nonen-2-one], on EsemOR3 (induced cells), the “Response of EsemOR3-expressing cells in screening” value is recorded as “less so; also recorded: responded to some extent”. In addition, the “Behavioural effect in E. sangii” value in the experiment on E. sangii is “antagonist”. Further, the EC50 at EsemOR5 was 430 nM. Moreover, the “Response of EsemOR5-expressing cells in screening” value on EsemOR5 (induced cells) was “responded most strongly”. The “Effect on male sex pheromone attraction” value in the experiment with E. semipurpurella males (E. semipurpurella) was “antagonize male sex pheromone attraction”.

In the case of `CCCCCCC(C)O` (stereo not shown) [2-Octanol], the “Response of EsemOR3-expressing cells in screening” value at EsemOR3 (induced cells) is given as “responded to a lesser extent”. For the same compound, the “Response of EsemOR5-expressing cells in screening” value on EsemOR5 (induced cells) is recorded as “responded”.

For the compound `CCc1ccc(NC(=O)CSc2nnc(-c3cccnc3)n2CC)cc1` [VUAA1], the “Response to Orco agonist (positive control)” value is on record as “elicited responses in induced cells” in the experiment on EsemOR6; “elicited responses in induced cells” at EsemOR3 (EsemOrco + EsemOR3 cell line, 50 μM, induced cells); “elicited responses in induced cells” on EsemOR5 (EsemOrco + EsemOR5 cell line, 50 μM, induced cells); “elicited responses in induced cells” in the experiment with EsemOR4; “elicited responses in induced cells” at EsemOR1 (EsemOrco + EsemOR1 cell line, 50 μM, induced cells).
